p97 inhibitor – inhibitors of human p97 ATPase. recombinant p97 ATPase, Kinase-Glo ATP luminescence, 3 h. inhibition, % at 8 µM. 220,000 tested, 0.42% active; in the data active = inhibition above about 15%;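 note: 0% = DMSO vehicle and 100% = wells lacking enzyme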
TNAP inh hi DEA – inhibitors of human TNAP at high phosphate acceptor concentration; P05186; purified TNAP, CDP-star luminescence, 1 M DEA; inhibition, % at 20 µM; 200,000 tested, 0.03% active; AID 1135;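 active = over 50% inhibition of tissue-nonspecific alkaline phosphatase at 20 µM in the single-dose screen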;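 note: plate controls were DMSO wells for no effect and EDTA-quenched wells as full inhibition for full effect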
PERK inh – blocks human PERK kinase | CHO PERK-DD fusion, SEAP luminescence translation reporter | inhibition, % at 5.6 µM | 220,000 tested, 0.17% active;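 active = inhibition above the mean inhibition of all tested compounds plus 3 SD, set separately per screening campaign, cut at about 2.9% in these data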;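 note: PERK kinase domain activated by AP20187 dimerizer at 100 nM; 0% = DMSO with dimerizer and 100% = rapamycin at 8.4 µM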
TNAP inh no acc – blocks human TNAP activity with no phosphate acceptor present | purified TNAP, CDP-star luminescence, 30 min | inhibition, % at 20 µM | 200,000 tested, 0.26% active;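 active = tissue-nonspecific alkaline phosphatase inhibition above about 50% at 20 µM in the single-dose screen, limit read from the data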;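 note: 0% = DMSO negative control and 100% = EDTA positive control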
Redox H2O2 prof – compounds producing H2O2 with reducing agent – biochemical, NIH compound library profiling, artefact control for MLSCN library redox annotation, primary screen. DTT-dependent redox cycling H2O2, phenol red/HRP absorbance; 100% = 100 µM peroxide control, 0% = buffer. activation, % at 10 µM. 200,000 tested, 0.03% active. AID 878;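 active = activation of at least 50% relative to the plate's high and low controls in the primary single-dose screen; inactive = activation below 50%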;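 note: compound incubated with DTT at 0.8 mM final as the reducing agent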
TNAP act hi DEA – TNAP (human) activation, high acceptor | purified TNAP, CDP-star luminescence, 1 M DEA, 30 min; active compounds read high; 0 = EDTA background, 1 = DMSO-only activity | activation factor at 20 µM | 200,000 tested, under 10 active;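 active = activation factor at least 2 at 20 µM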
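Measured by: Luminescent substrate turnover signal | Test system: Human TNAP | Input: TNAP 1/800 final | Dosing: 20 µM single point | Schedule: 30 min, room temperature | Controls: EDTA wells as negative control, DMSO wells as positive control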
* = called active by the depositor; i = inactive; nt = no result shown. This is a sample that favours compounds with a hit; in the whole collection about 0.86% have one here.

SMILES	p97 inhibitor	TNAP inh hi DEA	PERK inh	TNAP inh no acc	Redox H2O2 prof	TNAP act hi DEA
C[C@]12CS(=O)(=O)C[C@H]1SC(=S)N2c1ccccc1	2	nt	4.7*	nt	nt	nt
c1ccc(-c2nc(-c3cccnc3)n[nH]2)cc1	5	-1	1	20	3	1
N#Cc1ccsc1NC(=O)c1ccc(Cl)c([N+](=O)[O-])c1	5	nt	4.3*	nt	nt	nt
CCN(CC)c1ccc(/C=N/N2CCN(c3ccccn3)CC2)cc1	-1	nt	3.0*	nt	nt	nt
CCC(Sc1nc(C)cc(=O)[nH]1)C(=O)Nc1ccc(Cl)cn1 (stereo not given)	15*	-2	0	-12	-1	1
CCOC(=O)C1=C(Nc2ccc(OC)cc2)OCC1=O	-3	nt	2.9*	nt	nt	nt
COc1ccc(OC)c(-c2c3cc(O)c(=O)cc-3oc3cc(O)c(O)cc23)c1	22*	33	0	-288	2	0.7
Oc1ccc(N=Nc2n[nH]c(-c3ccccc3)n2)cc1	-6	31	0	74*	0	0.7
Cc1c(Cl)cccc1NC(=O)CNCc1ccccc1F	5	-5	0	-7	-1	1
COC(=O)Nc1ccc(S(=O)(=O)N2CCN(C)CC2)cc1	1	-2	1	-16	0	1
COc1ccc(CNC(=O)CC2Sc3ccccc3NC2=O)cc1 (stereo not given)	6	-6	0	-12	0	1.1
C=CCN1C(=O)C(C)(C)Nc2ccccc21	4	-3	1	-12	2	1
CCOC(=O)c1sc(NC(=O)CSc2n[nH]c(-c3ccc(Cl)cc3Cl)n2)c(C#N)c1C	1	37	1	96*	1	0.6
Oc1[nH]c2ccc(Br)cc2c1N=NC(=S)Nc1ccc(F)cc1	3	nt	-3	nt	nt	nt
Nc1nnc(CC(=O)Nc2ccccc2)s1	7	nt	3.0*	nt	nt	nt
CCOC(=O)c1cc(-c2ccc(Cl)cc2)nc2c1c(=O)[nH]c(=O)n2CCOC	-7	-4	0	-18	-1	1
CCC(=O)NCCNc1nc2cc(C)cc(C)c2cc1C#N	2	2	-1	-8	1	1
CCc1nnc(NC(=O)C2CCCCC2)s1	-3	-3	0	-2	2	1
CCN(CC)C(=S)SCC(=O)c1ccc(F)cc1	3	2	1	52*	1	1
COc1ccc(C)cc1S(=O)(=O)Nc1cccnc1	4	64*	1	85*	-2	0.4
Cc1cccc(C)c1NC(=O)CCCN1CC(C)OC(C)C1 (stereo not given)	2	-1	3.2*	-5	0	1
C=C(C)CC1(NC(C)c2ccccc2)CCCCC1 (stereo not given)	-8	-5	0	-8	-1	1.1
Nc1ccc(Oc2ccc([N+](=O)[O-])cc2[N+](=O)[O-])cc1	0	-3	1	-11	0	1
Cc1onc(-c2c(Cl)cccc2Cl)c1C(=O)Nn1cnnc1	-5	-11	-1	-11	0	1.1
CCCc1nnc(NC(=O)CNc2ccc(F)cc2)s1	5	-5	3.1*	-12	0	1
SMILES	p97 inhibitor	TNAP inh hi DEA	PERK inh	TNAP inh no acc	Redox H2O2 prof	TNAP act hi DEA
Fc1cccc(-c2nnn3c2nc(Cl)c2ccccc23)c1	7	-5	2	-3	0	1
Cc1ccc(NC(=O)CCC(=O)N/N=C/c2cc([N+](=O)[O-])ccc2O)cc1	6	6	1	14	0	0.9
O=C(COc1ncnc2cc([N+](=O)[O-])ccc12)NC(=O)NC1CCCCC1	0	0	0	-10	0	1
O=[N+]([O-])c1ccccc1-c1ccc(/C=N/n2cnnc2)o1	2	-5	0	-12	-8	1
CCOC(=O)c1sc(-c2ccc(Cl)cc2)nc1O	3	nt	1	nt	nt	nt
COc1cc(/C=N/NC(=O)c2cc(-c3ccc4c(c3)OCO4)n[nH]2)ccc1O	1	-2	0	87*	0	1
Cc1ccc(-n2[nH]c(C)c(/C=N/Nc3ccc([N+](=O)[O-])cc3[N+](=O)[O-])c2=O)cc1	-26	51*	0	35	4	0.5
CCCc1n[nH]c2c1C(=O)CC(C)(C)C2	0	-4	1	64*	0	1
CCC(CC)c1nn2c(N)c(/C=C3\C=Nc4ccccc43)c(=O)nc2s1	1	nt	0	nt	nt	nt
Cc1nonc1OCCn1c([N+](=O)[O-])cnc1C	4	-1	0	-6	-1	1
CCOC(=O)N/N=C(\C)c1ccc(-n2cnnn2)cc1	-3	-3	1	-1	-1	1
COc1cc(C(c2c(C)[nH][nH]c2=O)c2c(C)[nH][nH]c2=O)cc(OC)c1OC	-4	-1	-1	-7	0	1
Cc1nc([N+](=O)[O-])cn1CCC#N	6	nt	3.6*	nt	nt	nt
CC[n+]1c(/C=C/c2c[nH]c3ccccc23)ccc2cc(C)ccc21	-10	61*	-1	60*	0	0.4
CCN1/C(=C/C=C/c2oc3ccc4ccccc4c3[n+]2CC)Oc2ccc3ccccc3c21	4	-96	-1	i	1	2*
COc1cc(C(c2c(C)[nH][nH]c2=O)c2c(C)[nH][nH]c2=O)ccc1OC(C)C	2	87*	0	82*	0	0.1
CC(Nc1cc(N2CCCC2)ccc1[N+](=O)[O-])c1ccccc1 (stereo not given)	2	5	2.9*	3	4	1
Cc1ccc(NC(=S)NN(C)c2cc(C)nc(C)n2)cc1	3	-8	0	-6	0	1.1
COc1cc2c(cc1OC)-c1nnc(-c3ccco3)n1C1(CCCC1)C2	-4	-3	-1	-10	1	1
CCOC(=O)C1(Cc2ccccc2Cl)CCN(C(=O)CN2CCOC2=O)CC1	3	-6	0	-10	-1	1.1
CC(=O)Nc1c(Br)cc(N2C(=O)CCC2=O)cc1Br	-1	1	3.1*	-11	-1	1
Nc1ccc(O)c(-c2nc3ccccc3s2)c1	-4	4	0	-7	-3	1
COc1ccc(OCC(=O)N/N=C/c2ccc(O[C@@H]3O[C@H](CO)[C@@H](O)[C@H](O)[C@H]3O)cc2)cc1	5	1	3.4*	-6	13	1
CCCCN1C(=O)/C(=C/C=C2\SCCN2C)SC1=S	1	52*	0	43	0	0.5

Compound activity (PubChem)
